# MDM2 E3 inh: MDM2-luciferase reporter signal enhancers, primary screen, MDM2 E3 ligase inhibitor project, cell-based, luminescence, 1536-well; E3 ubiquitin-protein ligase Mdm2 (Homo sapiens), Q00987; cell-based MDM2 ubiquitination luciferase reporter, 2 h; 0 = plate control, 100 = twice control, blank-subtracted; signal enhancement, % at 5 µM; 210,000 tested, 0.11% active; AID 1230, 2008;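 active = signal enhancement of 30% or more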;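 also: luminescence tracks abundance of the self-degrading MDM2-luciferase fusion protein; higher signal means inhibition of MDM2 E3 ligase activity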
#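 System: stable MDM2–luciferase fusion reporter cells / Input: 2000 cells seeded into each well / Schedule: 4 h settle plus 2 h compound, 37 °C / Compound: single-point 5 µM / Buffer or medium: cells held in DMEM / Benchmarks: control and blank well means / Evaluation: percent signal gain over controls, blank-subtracted / Measured by: luciferase luminescence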
# Mdm2-MdmX inh: inhibitors of human Mdm2-MdmX association, primary screen, cell-based, luminescence, split luciferase, SaOS-2, uHTS | SaOS-2 split-luciferase Mdm2/MdmX complementation | 330,000 tested, 3% active | inhibition, % at 8 µM;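 active = inhibition of at least 50% at 8 µM in the primary screen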
# Target sequence (O15151 whole entry, looked up): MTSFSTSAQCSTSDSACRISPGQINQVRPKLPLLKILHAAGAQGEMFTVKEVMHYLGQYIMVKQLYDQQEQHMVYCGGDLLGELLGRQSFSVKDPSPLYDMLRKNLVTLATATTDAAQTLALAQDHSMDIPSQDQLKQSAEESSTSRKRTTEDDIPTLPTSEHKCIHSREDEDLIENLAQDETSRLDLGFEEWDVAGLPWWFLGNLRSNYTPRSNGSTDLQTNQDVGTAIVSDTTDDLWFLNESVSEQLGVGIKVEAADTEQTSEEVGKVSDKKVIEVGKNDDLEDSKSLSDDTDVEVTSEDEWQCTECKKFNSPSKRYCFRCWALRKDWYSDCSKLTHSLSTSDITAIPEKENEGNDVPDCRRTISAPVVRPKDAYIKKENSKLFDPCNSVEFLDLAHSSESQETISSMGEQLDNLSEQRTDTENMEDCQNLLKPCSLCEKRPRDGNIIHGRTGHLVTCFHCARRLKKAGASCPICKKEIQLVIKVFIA
# Target sequence (Q00987 whole entry, looked up): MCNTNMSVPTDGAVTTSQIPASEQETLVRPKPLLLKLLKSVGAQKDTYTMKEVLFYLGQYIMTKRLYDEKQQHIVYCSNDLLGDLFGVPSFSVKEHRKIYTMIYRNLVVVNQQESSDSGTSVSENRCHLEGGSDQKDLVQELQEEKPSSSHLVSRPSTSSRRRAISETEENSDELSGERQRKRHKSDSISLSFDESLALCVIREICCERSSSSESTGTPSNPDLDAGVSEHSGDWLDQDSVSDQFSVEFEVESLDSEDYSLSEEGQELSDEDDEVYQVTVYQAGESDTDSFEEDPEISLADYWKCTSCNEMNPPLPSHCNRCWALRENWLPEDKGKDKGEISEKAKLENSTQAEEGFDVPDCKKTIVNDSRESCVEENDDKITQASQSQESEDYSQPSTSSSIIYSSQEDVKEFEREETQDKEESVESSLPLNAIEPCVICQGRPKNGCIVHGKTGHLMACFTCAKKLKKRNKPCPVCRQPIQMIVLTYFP
# CHOP UPR activ: activators of apoptotic CHOP UPR arm, primary screen, cell-based, CHO-CHOP luciferase reporter, luminescence, uHTS | AID 449763, 2010 | activation, % at 10 µM | UPR activation; percent of tunicamycin response over DMSO baseline | 330,000 tested, 0.34% active;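 active = at 10 µM dose, activation of 40% or more, normalized to positive control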;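 also: 100% = tunicamycin at 10 µg/mL and 0% = DMSO alone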
#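 assay system = CHO CHOP reporter cells | amount = 500 CHO-CHOP cells per well | buffer or medium = F12 with 10% FBS | incubation = 16-18 h cell attachment, then 6 h compound exposure, 37 °C | detection = luminescence read with Steady-Glo | read-out = percent activation relative to tunicamycin control | controls = tunicamycin high control, DMSO low control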
# UPR XBP1 act: activators of adaptive XBP1 UPR arm, primary screen, cell-based, CHO-XBP1 luciferase reporter, luminescence, uHTS; 330,000 tested, 0.33% active; activation, % at 20 µM; IRE1-XBP1 UPR activation; percent of tunicamycin response, DMSO as zero; AID 463104, 2010;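 active = versus positive control, 20 µM dose yields 30% or more activation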;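 also: 100% = tunicamycin at 10 µg/mL and 0% = DMSO only wells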
#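 assay system = CHO-XBP1 luciferase reporter cells | amount = 1000 cells/well | buffer or medium = F12 plus 10% FBS | compound dosing = single point, 20 µM final compound, 1% DMSO | incubation = 16-18 h cell attachment at 37 °C, then 6 h compound exposure | detection = Steady-Glo luminescence read | controls = tunicamycin 10 µg/mL and vehicle-only wells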
# B2AR ag: beta2AR agonists driving receptor internalization, primary screen, cell-based, FAP fluorogen, flow cytometry. Beta-2 adrenergic receptor (Homo sapiens), P07550. Am2.2-beta2AR cells. response, % (no concentration beside the values). 340,000 tested, 0.43% active;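 active = response above a set limit, near 3 SD of response in nonfluorescent compounds, cut at about 42% in these data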
# Dynein transport: inhibitors of GR-EGFP nuclear translocation, primary screen, dynein cargo transport inhibitor project, imaging, high-content, 3617.4 mouse cells; z-score, hits read low; test concentration mostly 20 µM; stimulated with dexamethasone, 1 µM; hits give low values; 220,000 tested, 0.47% active; AID 1381, 2008;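 active = plate z-score of nuclear minus cytoplasmic receptor signal below a set negative limit, without overly bright fluorescence or cell loss, cut at about -3.5 in these data, passing the limit was not always enough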;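 also: z-score of nuclear minus cytoplasmic ring GR-EGFP intensity difference per well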
#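 Buffer or medium: Induction medium lacking tetracycline, stripped serum | Also added: Dexamethasone agonist, 1.0 µM final, for 30 min | Timing: 48 h induction, 1 h compound, 30 min dex at 37 °C | Detection: Formaldehyde fixation, Hoechst nuclear stain, 10x automated fluorescence imaging | Measure: Nuclear versus cytoplasmic GR-EGFP signal, averaged per well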
# Mdm2 MdmX conf: Mdm2-MdmX complex disruptors, retested hits, confirmation, luminescence, single concentration; AID 489028, 2010; Mdm2-MdmX binding, luminescent assay; shares compounds with Mdm2-MdmX inh; 10,000 tested, 55% active; inhibition, % at 8 µM; in the data active = inhibition above about 40%
# Full FLuc ctr: full-length luciferase signal inhibition, confirmation, counter-screen for Mdm2/MdmX interaction inhibitor project, cell-based, single concentration, SaOS-2; shares compounds with Mdm2-MdmX inh; AID 504607, 2011; SaOS-2 full-length luciferase counterscreen, luminescence; inhibition, % at 8 µM; 6,200 tested, 77% active;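 active = mean inhibition at 8 µM reaching about 37%, which flags the compound as non-specific, limit read from the data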;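 also: p53-null SaOS-2 cells with luciferase driven by a doxycycline-inducible promoter; compound on cells about two nights before reading with doxycycline added after day one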
# Numbers without * were called inactive; . = no result given. Rows were chosen to be rich in hits. Some 3.7% of all compounds tested hit in one or more screens of this group.
SMILES,MDM2 E3 inh,Mdm2-MdmX inh,CHOP UPR activ,UPR XBP1 act,B2AR ag,Dynein transport,Mdm2 MdmX conf,Full FLuc ctr
CN(C)c1ccc(/C=C/c2ccc3ccccc3[n+]2C)cc1,-53.3,87.2*,9.2,1.7,-16.5,-0.584,82.0*,12.6
CC(c1ccccc1)C(CC(=O)O)C(=O)Nc1ccc(Cl)c(Cl)c1 (stereo unspecified),.,2.6,3.3,0.2,-1.2,.,.,.
COc1ccc2c(c1)C1(Nc3ccccc3-c3nc4ccccc4n31)C(=O)N2 (stereo unspecified),4.3,36.2,-1.5,1.0,-3.6,0.391,.,.
Cc1cc(C)cc(NC(=O)c2ccc(CNc3c(N4CCCC4)c(=O)c3=O)cc2)c1,-4.2,17.4,2.7,-0.5,-3.6,0.17,.,.
CSc1sc(C(=O)NCC2CC2)cc1S(=O)(=O)C(C)C,-8.9,8.9,-0.7,1.5,-7.3,-1.11,.,.
COc1cc(-c2nc(-c3ccccc3)c(-c3cc([N+](=O)[O-])ccc3C)[nH]2)cc(OC)c1OC,-10.5,68.7*,1.4,-1.4,23.1,-0.427,29.6,.
S=c1[nH]nc(-c2ccco2)n1/N=C/C(Cl)=C/c1ccccc1,-2.7,61.9*,8.0,9.9,-0.5,-1.26,-39.1,.
CS(=O)(=O)N(CC(=O)N1CCN(Cc2ccccc2)CC1)c1cccc([N+](=O)[O-])c1,.,-4.3,-2.1,-3.2,-4.8,.,.,.
Cc1ccc(-n2c(O)c(/C=N/Nc3ccc(S(=O)(=O)N4CCOCC4)cc3[N+](=O)[O-])c3ccccc3c2=O)c(C)c1,-8.2,54.7*,0.4,-2.6,12.3,-0.632,25.6,.
COc1ccccc1NC(=O)c1coc(=O)c(Br)c1,-53.2,8.9,12.6,-3.5,9.7,-0.649,.,.
CCCCOc1ccc(C(=O)NCC(=O)NCCOc2ccccc2OC)cc1,.,-6.6,0.6,-2.7,-2.1,.,.,.
N=c1ccn2c(n1)OC1C(O)C(CO)OC12 (stereo unspecified),-12.1,69.2*,-1.1,-4.5,-8.3,-0.01,72.1*,45.7*
CCN(CC)CCNc1ncnc2c1sc1nc(N3CCOCC3)c3c(c12)CC(C)(C)SC3,-36.6,63.5*,0.7,6.4,27.0,0.132,39.5,54.0*
CCn1c(=O)n(CC)c2cc(N3CCCC3)c(NC(=O)c3ccc(C)c([N+](=O)[O-])c3)cc21,.,9.2,1.4,2.5,2.6,.,.,.
Cc1nnc(SCc2nnc(-c3cccs3)o2)n1Cc1ccccc1,5.3,20.5,0.8,-0.3,-9.1,0.385,.,.
O=C(CN1C(=O)/C(=C\c2cccc(Br)c2)Oc2ccccc21)NCCCN1CCOCC1,.,63.2*,6.6,17.2,26.9,.,10.7,.
CCCN(CCC)CCNc1c(N2CCN(C(=O)OCC)CC2)c(=O)c1=O,-19.1,-5.0,4.1,2.6,1.4,-0.0175,.,.
CCOC(=O)C(CC(=O)Nc1nc(C(C)=O)c(C)s1)C(C)c1ccccc1 (stereo unspecified),.,16.2,-0.1,-2.9,-7.4,.,.,.
O=Cc1ccc(-c2cccc(C(=O)O)c2)o1,-9.0,1.6,1.9,-1.6,-3.3,-0.848,.,.
O=c1oc(-c2cccnc2)nc2ccccc12,-21.6,-4.0,0.6,-0.7,-1.2,0.01,.,.
COC(=O)c1ccccc1NC(=O)CN1CCC(C(=O)c2ccc3c(c2)OCCO3)CC1,-26.7,62.2*,-0.4,-2.8,3.4,-0.245,59.6*,98.9*
COc1c(F)c(F)c(C(=O)O)c(Nc2ccc(C)cc2C)c1F,-1.8,9.3,0.3,0.7,-3.0,-0.28,.,.
CN(C)c1ccc2nc3ccc(=[N+](C)C)cc-3sc2c1,-20.2,52.5*,1.2,5.1,0.8,-1.89,9.6,.
CCCCn1c(N)c(N(CC)C(=O)c2ccc(C#N)cc2)c(=O)[nH]c1=O,.,-40.0,0.5,5.1,-0.5,.,.,.
Cc1conc1NC(c1cccs1)c1ccc2cccnc2c1O (stereo unspecified),-9.6,62.6*,4.4,1.4,.,2.41,49.9*,31.8
SMILES,MDM2 E3 inh,Mdm2-MdmX inh,CHOP UPR activ,UPR XBP1 act,B2AR ag,Dynein transport,Mdm2 MdmX conf,Full FLuc ctr
COc1cccc(CN(CC(=O)NCc2ccccc2)C(=O)c2csnn2)c1,.,-24.8,1.1,1.2,-1.4,.,.,.
CC1=C(/C=C/C(C)=C/C=C/C(C)=C\C(=O)O)C(C)(C)CCC1,.,59.6*,4.3,-6.2,3.9,.,48.8*,45.4*
COc1ccc(CC(=O)Nc2ccc(-c3nc4cc(C)ccc4o3)c(O)c2)cc1OC,-9.4,92.1*,0.8,-1.5,24.4,-0.217,47.0*,115.1*
CCN(c1ccccc1)c1nc(Cl)nc2c1cnn2C,.,.,.,.,-3.2,.,.,.
Cc1cc(C)c2nc(SCC(=O)N3CC(=O)Nc4ccccc43)c(C#N)cc2c1,-10.6,69.0*,6.1,10.8,3.8,-1.7,70.9*,111.8*
CC(=O)c1ccc(-n2c(C)c(C(C)=O)c3cc(O)ccc32)cc1,.,62.3*,-2.1,-0.1,-6.7,.,64.7*,47.6*
O=C(CCl)N1c2ccccc2SCC1c1ccccc1 (stereo unspecified),.,98.6*,-6.7,-14.4,18.1,.,53.6*,19.3
O=C(O)CC1(CC(=O)Nc2ccccc2Br)CCCC1,.,6.4,0.2,-0.5,9.4,.,.,.
CCCn1c(=O)c(C(=O)NCc2ccccn2)c(O)c2ccccc21,1.6,62.9*,-2.7,-1.7,0.9,1.29,33.1,.
Cc1ccc(NC(=O)c2cnccn2)nc1,.,53.4*,4.4,-2.5,-0.1,.,-5.3,.
CC(=O)/C(C#N)=C1\NC(=O)C(Cc2ccccc2C)S1 (stereo unspecified),-13.4,83.0*,1.2,0.1,-7.2,-0.471,70.0*,40.7*
COc1ccccc1OCCC(=O)OCC(=O)c1[nH]c(C)c(C(C)=O)c1C,-6.8,10.7,1.6,-5.4,-0.1,-0.852,.,.
c1ccc(-n2ncc3cccnc32)cc1,-0.4,9.8,5.5,-3.6,3.3,2.26,.,.
COc1ccc(Cn2cc3c(-c4ccc(F)cc4)nnc-3c3cc(OC)c(OC)cc32)cc1,-22.3,100.3*,13.9,10.0,-27.7,-0.815,96.2*,68.2*
